According to ChEMBL document CHEMBL4396885, “Thioether-based 2-aminobenzamide derivatives: Novel HDAC inhibitors with potent in vitro and in vivo antitumor activity” (Eur J Med Chem, 2019):

Assays:
A549 [1] = experiment: Inhibition of colony formation in human A549 cells incubated for 10 to 14 days by crystal violet staining based assay; assay type: functional, cell-based
Summary of the method: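 A549 seeded 3000 cells/well, treated after 12 h at 0.5, 1 and 2 µM, grown 10–14 days, fixed in 4% paraformaldehyde for 15 min and stained with 0.1% crystal violet.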

A549 [2] = experiment: Induction of apoptosis in human A549 cells assessed as early apoptotic cells at 2 uM after 48 hrs by Annexin V-FITC/propidium iodide staining based flow cytometry (reference value: 1.19%); assay type: functional
Summary of the method: (§1)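 A549 seeded 4×10⁶ cells/well, dosed after 12 h with compound at various concentrations, harvested after 48 h. Resuspended in annexin-binding buffer, stained with Annexin V-FITC and propidium iodide for 15 min in the dark, analysed by flow cytometry; means of three separate experiments.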

Histone deacetylase 1 = Histone deacetylase 1 (Homo sapiens, UniProt Q13547); experiment: Inhibition of recombinant human His tagged HDAC1 expressed in baculovirus infected insect cells assessed as decrease in deacetylation of FLUOR DE LYS Green substrate preincubated for 10 mins followed by substrate addition and measured after 30 mins by fluorescence based assay
[3] = Volume of distribution at steady state n ICR mouse at 4 mg/kg, iv after 0.08 to 24 hrs by LC-MS/MS analysis; assay type: ADME, organism-based; conditions: in vivo, read-out: Vdss
Summary of the method: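 Male ICR mice (29.7~37.4 g), single iv dose 4 mg/kg in DMSO:40% SBE-β-CD 20:80 (v/v). Retro-orbital blood at 0.08–24 h into EDTA-K2 tubes; plasma protein-precipitated with acetonitrile containing internal standards, analysed by LC-MS/MS; n=3 per time point; noncompartmental analysis.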

A549 [4] = experiment: Induction of apoptosis in human A549 cells assessed as early apoptotic cells at 0.5 uM after 48 hrs by Annexin V-FITC/propidium iodide staining based flow cytometry (reference value: 1.19%); assay type: functional; summary of the method: as §1
A549 [5] = experiment: Antiproliferative activity against human A549 cells assessed as growth inhibition at 8 uM after 72 hrs by CCK-8 assay relative to control; assay type: functional; conditions: A549, 72 h, read-out: GI
[6] = target: T1, Protein deacetylase HDAC6 (Homo sapiens, UniProt Q9UBN7); experiment: Inhibition of recombinant human His tagged HDAC6 expressed in baculovirus infected insect cells assessed as decrease in deacetylation of FLUOR DE LYS SIRT1 substrate by measuring decrease in fluorescence preincubated for 10 mins followed by substrate addition and measured after 30 mins by fluorescence based assay
T1 sequence (Q9UBN7 whole entry): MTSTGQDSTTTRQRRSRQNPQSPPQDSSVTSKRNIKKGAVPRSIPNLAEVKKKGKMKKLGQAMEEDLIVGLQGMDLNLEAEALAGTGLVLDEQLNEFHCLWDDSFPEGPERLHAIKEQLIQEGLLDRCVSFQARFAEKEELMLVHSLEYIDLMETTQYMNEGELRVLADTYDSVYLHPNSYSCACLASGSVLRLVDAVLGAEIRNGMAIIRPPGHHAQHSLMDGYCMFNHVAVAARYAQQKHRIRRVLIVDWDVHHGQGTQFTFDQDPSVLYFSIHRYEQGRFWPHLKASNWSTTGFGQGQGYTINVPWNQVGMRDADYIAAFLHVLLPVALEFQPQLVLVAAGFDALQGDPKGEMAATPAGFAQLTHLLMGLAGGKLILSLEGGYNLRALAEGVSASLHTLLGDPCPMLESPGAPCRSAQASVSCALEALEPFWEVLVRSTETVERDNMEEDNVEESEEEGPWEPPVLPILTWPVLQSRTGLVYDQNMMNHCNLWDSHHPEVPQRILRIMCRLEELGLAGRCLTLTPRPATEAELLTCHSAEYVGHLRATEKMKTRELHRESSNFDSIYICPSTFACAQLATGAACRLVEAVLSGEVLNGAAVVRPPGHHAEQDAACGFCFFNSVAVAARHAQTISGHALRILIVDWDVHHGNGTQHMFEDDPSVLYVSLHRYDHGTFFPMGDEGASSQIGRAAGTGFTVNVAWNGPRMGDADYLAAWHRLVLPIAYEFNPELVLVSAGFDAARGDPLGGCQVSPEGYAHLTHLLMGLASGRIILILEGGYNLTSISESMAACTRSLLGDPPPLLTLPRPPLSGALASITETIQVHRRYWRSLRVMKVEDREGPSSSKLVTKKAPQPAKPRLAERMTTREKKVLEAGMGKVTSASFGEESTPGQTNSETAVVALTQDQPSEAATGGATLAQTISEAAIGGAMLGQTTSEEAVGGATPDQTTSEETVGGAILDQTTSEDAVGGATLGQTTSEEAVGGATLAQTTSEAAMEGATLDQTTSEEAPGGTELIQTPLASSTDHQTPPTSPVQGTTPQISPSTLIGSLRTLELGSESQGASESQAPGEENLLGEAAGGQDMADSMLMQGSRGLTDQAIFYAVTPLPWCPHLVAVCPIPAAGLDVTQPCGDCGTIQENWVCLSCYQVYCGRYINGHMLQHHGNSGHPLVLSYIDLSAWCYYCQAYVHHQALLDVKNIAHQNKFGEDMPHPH

A549 [7] = experiment: Cell cycle arrest in human A549 cells assessed as increase in accumulation of cells at G2/M phase after 48 hrs by propidium iodide staining-based flow cytometry; assay type: functional
[8] = Toxicity against nude Balb/c mouse xenografted with human A549 cells assessed as no change in body weight at 25 mg/kg, ip administered twice per day for 21 days and measured every 3 days during compound dosing; assay type: organism-based; conditions: in vivo
Summary of the method: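 Female BALB/c nude mice, 5–6 weeks, implanted s.c. in right axilla with 3×10⁶ A549 cells; randomized at ~95 mm³ tumor volume, 4 per group. Dosed ip 25 mg/kg twice daily for 21 days; vehicle controls got DMA & 5% Solutol HS-15 (5:95). Tumor size (V=length×width²/2) and body weight measured every 3 days; TGI from volume change relative to control.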

NIH3T3 = experiment: Cytotoxicity against mouse NIH/3T3 cells assessed as reduction in cell viability after 72 hrs by CCK-8 assay; assay type: cell-based; conditions: NIH3T3, 72 h
A549 [9] = experiment: Induction of apoptosis in human A549 cells assessed as viable cells at 2 uM after 48 hrs by Annexin V-FITC/propidium iodide staining based flow cytometry (reference value: 98%); assay type: functional; conditions: A549, 48 h, read-out: Activity; summary of the method: as §1
A549 [10] = experiment: Cell cycle arrest in human A549 cells assessed as accumulation of cells at G0/G1 phase at 0.5 uM after 48 hrs by propidium iodide staining-based flow cytometry (reference value: 73.35%); assay type: functional
A549 [11] = experiment: Cell cycle arrest in human A549 cells assessed as accumulation of cells at G2/M phase at 1 uM after 48 hrs by propidium iodide staining-based flow cytometry (reference value: 13.62%); assay type: functional
HCT-116 = experiment: Antiproliferative activity against human HCT116 cells assessed as growth inhibition at 8 uM after 72 hrs by CCK-8 assay relative to control; assay type: functional; conditions: HCT-116, 72 h, read-out: GI
A549 [12] = experiment: Cell cycle arrest in human A549 cells assessed as accumulation of cells at G0/G1 phase at 1 uM after 48 hrs by propidium iodide staining-based flow cytometry (reference value: 73.35%); assay type: functional
A549 [13] = experiment: Cell cycle arrest in human A549 cells assessed as accumulation of cells at G2/M phase at 2 uM after 48 hrs by propidium iodide staining-based flow cytometry (reference value: 13.62%); assay type: functional

Chain of Histone deacetylase 1 (Q13547 whole entry): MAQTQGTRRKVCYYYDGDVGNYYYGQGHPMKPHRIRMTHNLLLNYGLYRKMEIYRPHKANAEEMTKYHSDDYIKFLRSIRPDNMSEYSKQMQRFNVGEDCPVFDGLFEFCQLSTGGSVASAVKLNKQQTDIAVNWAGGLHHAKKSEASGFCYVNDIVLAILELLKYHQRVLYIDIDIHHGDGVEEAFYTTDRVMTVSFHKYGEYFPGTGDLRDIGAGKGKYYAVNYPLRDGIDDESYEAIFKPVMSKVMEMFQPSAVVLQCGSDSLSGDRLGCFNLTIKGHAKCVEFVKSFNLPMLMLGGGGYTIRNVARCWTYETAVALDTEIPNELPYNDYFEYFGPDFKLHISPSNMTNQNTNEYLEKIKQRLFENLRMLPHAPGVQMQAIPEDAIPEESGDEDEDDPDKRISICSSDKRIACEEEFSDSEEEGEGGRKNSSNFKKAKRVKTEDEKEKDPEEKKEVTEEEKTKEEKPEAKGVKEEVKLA

IC50 (Histone deacetylase 1)	Vd [3]	IC50 [6]	SMILES	inhibition (A549 [1])	Activity (A549 [2])	Activity (A549 [4])	inhibition of growth at 8 µM (A549 [5])	Activity (A549 [7])	Activity [8]	IC50 (NIH3T3)	viability at 2 µM (A549 [9])	Activity (A549 [10])	Activity (A549 [11])	inhibition of growth at 8 µM (HCT-116)	Activity (A549 [12])	Activity (A549 [13])
0.071 µM	3.46 L/kg	> 32 µM	CCc1ccc(SCc2ccc(C(=O)Nc3ccccc3N)cc2)cc1	Dose-dependent effect	6.55%	11%	91.4%	Dose-dependent effect	Non-Toxic	3.66 µM	63.5%	33.89%	59.87%	79.1%	30.39%	66.48%
0.016 µM	1.74 L/kg	> 32 µM	COc1ccc(SCc2ccc(C(=O)Nc3ccccc3N)cc2)cc1	Dose-dependent effect	5.65%	5.21%	70.7%	Dose-dependent effect	Non-Toxic	4.04 µM	47.5%	64.38%	38.3%	90.1%	41.07%	48.06%
